Assay [1] deals with DNA topoisomerase 2-alpha (Homo sapiens) (UniProt P11388). The assay can be described thus: Poison activity at recombinant human topoisomerase-2 assessed as stabilization of covalent topo-2-DNA cleavage complex by measuring linear DNA formation at 10 uM using supercoiled pBR322 DNA as substrate after 60 mins by agarose gel electrophoresis method. Put shortly:
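Cleavable-complex assay: supercoiled pBR322 DNA was incubated with Topo II, with or without compound at a series of µM concentrations. Enzyme-mediated linear DNA marks cleavage-complex stabilisation. Reference poison is 10 µM m-AMSA.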

Another assay deals with MSTO-211H. Put plainly: Growth inhibition in human MSTO-211H cells after 72 hrs by trypan blue dye-based assay. It counts as functional. Put shortly: (§1)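 Three human tumour lines were used: HeLa (cervix adenocarcinoma), A-431 (epidermoid/squamous carcinoma) and MSTO-211H (biphasic mesothelioma). GI50 is the µM concentration giving 50% cell death relative to the untreated control culture. Ellipticine was run as reference.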

The next assay relates to A-431. Put plainly: Growth inhibition in human A431 cells after 72 hrs by trypan blue dye-based assay. The format is functional. To be noted: A-431, 72 h. Put shortly:
as §1

In assay [2] the test system is Salmon testes DNA. The assay can be described thus: Binding affinity to salmon DNA at compound to DNA ratio of 0.04 by linear flow dichroism analysis. It counts as nucleic-acid assay. To be noted: Salmonidae.
In assay [3] the target is T1, DNA topoisomerase 1 (Homo sapiens) (UniProt P11387).
T1 sequence (whole entry): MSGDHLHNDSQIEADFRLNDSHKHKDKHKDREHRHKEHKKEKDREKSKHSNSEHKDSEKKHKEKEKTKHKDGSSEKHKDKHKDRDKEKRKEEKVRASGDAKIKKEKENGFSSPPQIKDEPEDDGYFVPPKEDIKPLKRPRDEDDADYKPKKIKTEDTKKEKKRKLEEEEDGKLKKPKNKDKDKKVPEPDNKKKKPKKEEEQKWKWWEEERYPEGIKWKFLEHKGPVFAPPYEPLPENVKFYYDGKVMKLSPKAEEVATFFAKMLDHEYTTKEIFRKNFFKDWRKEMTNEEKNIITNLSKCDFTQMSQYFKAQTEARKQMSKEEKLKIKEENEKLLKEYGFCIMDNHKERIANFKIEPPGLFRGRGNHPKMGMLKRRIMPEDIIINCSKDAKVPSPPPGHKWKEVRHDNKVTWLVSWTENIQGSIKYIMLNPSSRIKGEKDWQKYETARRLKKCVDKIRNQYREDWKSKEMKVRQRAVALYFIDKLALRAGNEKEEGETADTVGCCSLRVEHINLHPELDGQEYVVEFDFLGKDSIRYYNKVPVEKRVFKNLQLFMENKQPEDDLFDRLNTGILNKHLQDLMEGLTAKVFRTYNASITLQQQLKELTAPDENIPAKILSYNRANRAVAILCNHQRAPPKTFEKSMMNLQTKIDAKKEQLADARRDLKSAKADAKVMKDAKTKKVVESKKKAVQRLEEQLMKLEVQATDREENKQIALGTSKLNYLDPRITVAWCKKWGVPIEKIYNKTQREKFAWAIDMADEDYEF
The assay can be described thus: Inhibition of recombinant human topoisomerase 1 assessed as decrease in relaxation of supercoiled pBR322 DNA after 60 mins by ethidium bromide staining based agarose gel electrophoresis method. Put shortly: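 Human recombinant Topo I was incubated with supercoiled pBR322 DNA, with or without compound at a series of µM concentrations. Read-out is the number of relaxed topoisomers formed.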

The next assay has as its system HeLa. The assay can be described thus: Growth inhibition in human HeLa cells after 72 hrs by trypan blue dye-based assay. The format is functional. Put shortly:
as §1

Assay [4] has as its target DNA topoisomerase 2-alpha (Homo sapiens) (UniProt P11388). Put plainly: Inhibition of recombinant human topoisomerase 2alpha assessed as decrease in relaxation of supercoiled pBR322 DNA after 60 mins by ethidium bromide staining based agarose gel electrophoresis method. Put shortly: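 Topo II was incubated with supercoiled pBR322 DNA, with or without compound at a series of µM concentrations. Read-out is topoisomer formation from supercoiled DNA on a gel. Reference is 10 µM m-AMSA.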

For assay [5], the target named is T1, DNA topoisomerase 1 (Homo sapiens). Put plainly: Poison activity at recombinant human topoisomerase-1 assessed as stabilization of covalent topo-1-DNA cleavage complex by measuring nicked DNA formation at 0.5 to 50 uM using supercoiled pBR322 DNA as substrate after 60 mins by agarose gel electrophoresis method. Put shortly: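 Cleavable-complex assay: supercoiled pBR322 DNA was incubated with Topo I, with or without compound at a series of µM concentrations. Nicked DNA formation marks covalent complex stabilisation. Reference is 0.5 µM camptothecin.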

For assay [6], the system named is Salmon testes DNA. Put plainly: Binding affinity to salmon DNA at compound to DNA ratio of 0.08 by linear flow dichroism analysis. The format is nucleic-acid assay. To be noted: Salmonidae.

Calls of active or inactive are those of the source. No cut-off for these calls is given here.

Sequence of DNA topoisomerase 2-alpha (Homo sapiens) (P11388 whole entry): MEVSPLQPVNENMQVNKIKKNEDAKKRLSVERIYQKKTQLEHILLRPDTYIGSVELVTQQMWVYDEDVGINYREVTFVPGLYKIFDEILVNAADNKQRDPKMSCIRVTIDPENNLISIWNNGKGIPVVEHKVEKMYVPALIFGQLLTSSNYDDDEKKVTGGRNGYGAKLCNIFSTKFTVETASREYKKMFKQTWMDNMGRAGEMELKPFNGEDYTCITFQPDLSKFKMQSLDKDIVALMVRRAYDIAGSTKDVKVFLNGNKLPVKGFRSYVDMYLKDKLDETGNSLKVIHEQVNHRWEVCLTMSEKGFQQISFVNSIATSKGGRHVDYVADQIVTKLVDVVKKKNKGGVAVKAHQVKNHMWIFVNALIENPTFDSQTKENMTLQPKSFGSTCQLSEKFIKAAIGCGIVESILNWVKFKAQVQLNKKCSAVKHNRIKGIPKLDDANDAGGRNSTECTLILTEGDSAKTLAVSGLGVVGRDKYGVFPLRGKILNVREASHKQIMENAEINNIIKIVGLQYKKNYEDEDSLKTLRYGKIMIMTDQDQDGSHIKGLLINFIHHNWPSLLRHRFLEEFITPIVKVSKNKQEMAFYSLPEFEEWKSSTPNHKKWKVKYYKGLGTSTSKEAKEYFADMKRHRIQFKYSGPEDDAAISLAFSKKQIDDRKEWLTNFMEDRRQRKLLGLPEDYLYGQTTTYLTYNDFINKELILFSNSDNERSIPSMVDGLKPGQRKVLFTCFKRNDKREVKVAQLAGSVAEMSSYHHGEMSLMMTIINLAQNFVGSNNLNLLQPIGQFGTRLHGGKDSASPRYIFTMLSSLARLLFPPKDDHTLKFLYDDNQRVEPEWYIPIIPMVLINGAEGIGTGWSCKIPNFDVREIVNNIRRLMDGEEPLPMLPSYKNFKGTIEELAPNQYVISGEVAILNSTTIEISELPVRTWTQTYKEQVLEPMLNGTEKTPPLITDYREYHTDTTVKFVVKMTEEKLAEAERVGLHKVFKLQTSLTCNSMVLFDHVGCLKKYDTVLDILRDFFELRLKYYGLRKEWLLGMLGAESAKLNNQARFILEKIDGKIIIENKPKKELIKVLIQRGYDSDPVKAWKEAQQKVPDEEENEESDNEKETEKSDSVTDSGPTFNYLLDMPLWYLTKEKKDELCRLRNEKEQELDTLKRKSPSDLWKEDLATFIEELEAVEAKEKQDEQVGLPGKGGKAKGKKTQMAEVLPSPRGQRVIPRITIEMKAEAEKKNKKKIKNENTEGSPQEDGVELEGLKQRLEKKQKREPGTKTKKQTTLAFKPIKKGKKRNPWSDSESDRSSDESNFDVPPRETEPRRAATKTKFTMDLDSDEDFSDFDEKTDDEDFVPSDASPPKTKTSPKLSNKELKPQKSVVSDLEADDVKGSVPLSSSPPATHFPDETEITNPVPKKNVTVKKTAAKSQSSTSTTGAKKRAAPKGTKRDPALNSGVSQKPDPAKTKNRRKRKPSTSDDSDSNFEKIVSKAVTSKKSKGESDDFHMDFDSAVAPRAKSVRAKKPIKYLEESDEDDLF

For `COc1cc(NS(C)(=O)=O)ccc1Nc1c2ccccc2nc2ccccc12`, in assay [1], the result was Active.
Consider `CCN(CC)CCn1c2cc(OC)c(OC)cc2c2sc3cc(Cl)ccc3c(=O)c21`, for which the GI50 with MSTO-211H is 2.37 µM; in the assay on A-431 it was 2.22 µM; with HeLa, 4.55 µM. In addition, the outcome (in the assay on Salmon testes DNA [2]; in assay [1]) was Active. Also, the inhibition result in assay [3] and in [4] was “Dose-dependent effect” throughout. For the same molecule, the outcome in [5] was inactive.
On to `CCN(CC)CCn1c2ccccc2c2sc3ncccc3c(=O)c21`, for which the GI50 in the assay on MSTO-211H came out at 1.33 µM; in the assay on A-431, 0.47 µM; with HeLa, 2.57 µM. The outcome (with Salmon testes DNA [2]; in [1]) was Active. For the same molecule, the inhibition result in [3] and in [4] was “Dose-dependent effect” throughout. Also, in assay [5], the result was inactive.
For `CN(C)CCn1c2ccc(Cl)cc2c2sc3cc(Cl)ccc3c(=O)c21`, the figures for the GI50 with MSTO-211H, in the assay with A-431 and in the assay with HeLa were 1.64 µM, 1.76 µM and 2.66 µM, respectively. Moreover, the outcome (in the assay with Salmon testes DNA [6]; in assay [1]) was Active. For the same molecule, the inhibition entry in [3] and in assay [4] was “Dose-dependent effect” in each case. Further, the outcome in [5] was inactive.
Take `COc1ccc2c(=O)c3c(sc2c1)c1cc(OC)c(OC)cc1n3CCN(C)C`: the GI50 in the assay on MSTO-211H was 0.44 µM; in the assay on A-431, 0.48 µM; in the assay with HeLa it was 0.74 µM. Moreover, the result (with Salmon testes DNA [2]; in [1]) was Active. Also, the inhibition entry in assay [3] and in assay [4] was “Dose-dependent effect” in each case. In addition, in assay [5], the outcome was inactive.
As for `CCN(CC)CCn1c2cc(OC)c(OC)cc2c2sc3ncccc3c(=O)c21`, the GI50 in the assay on MSTO-211H amounted to 0.62 µM; with A-431, 2.67 µM; in the assay on HeLa, 6.93 µM. Also, the outcome (in the assay with Salmon testes DNA [2]; in assay [1]; in assay [5]) was Active. Also, the inhibition entry in assay [3] and in assay [4] was “Dose-dependent effect” in each case.
In the case of `CCN(CC)CCn1c2ccc(OC)cc2c2sc3ccccc3c(=O)c21`, the values for the GI50 in the assay on MSTO-211H, with A-431 and in the assay on HeLa were 1.61 µM, 2.08 µM and 2.79 µM, respectively. In addition, the outcome (with Salmon testes DNA [6]; in assay [1]) was Active. In addition, the inhibition entry in assay [3] and in assay [4] was “Dose-dependent effect” throughout. For the same molecule, the outcome in assay [5] was inactive.
As for `CCN(CC)CCn1c2cc(OC)c(OC)cc2c2sc3cc(OC)ccc3c(=O)c21`, the 50% growth inhibitory concentration (GI50) in the assay on MSTO-211H was 0.36 µM; in the assay with A-431 it was 0.67 µM; in the assay on HeLa, 1.75 µM. Besides, the result (in the assay on Salmon testes DNA [2]; in assay [1]) was Active. Moreover, the inhibition entry in assay [3] and in assay [4] was “Dose-dependent effect” in each case. Moreover, the outcome in [5] was inactive.
Consider `CN(C)CCn1c2ccccc2c2sc3ncccc3c(=O)c21`, for which the GI50 in the assay on MSTO-211H was 1.08 µM; in the assay on A-431 it was 0.54 µM; in the assay on HeLa, 1.55 µM. Moreover, the result (with Salmon testes DNA [2]; in assay [1]) was Active. The inhibition result in [3] and in [4] was “Dose-dependent effect” throughout. The outcome in assay [5] was inactive.
In the case of `CCN(CC)CCn1c2ccc(OC)cc2c2sc3cc(Cl)ccc3c(=O)c21`, the results for the GI50 in the assay on MSTO-211H, in the assay on A-431 and in the assay with HeLa were 4.19 µM, 5.44 µM and 3.21 µM, respectively. In addition, the outcome (in the assay with Salmon testes DNA [6]; in assay [1]) was Active. Also, the inhibition result in assay [3] and in [4] was “Dose-dependent effect” throughout. For the same molecule, in assay [5], the result was inactive.
For `CCN(CC)CCn1c2ccc(Cl)cc2c2sc3ncccc3c(=O)c21`, the GI50 with MSTO-211H stood at 1.42 µM; in the assay with A-431 it was 1.79 µM; with HeLa, 4.2 µM. The outcome (in the assay with Salmon testes DNA [2]; in [1]) was Active. In addition, the inhibition entry in [3] and in [4] was “Dose-dependent effect” each time. The outcome in [5] was inactive.
For `CCN(CC)CCn1c2ccc(OC)cc2c2sc3ncccc3c(=O)c21`, the results for the GI50 in the assay with MSTO-211H, in the assay with A-431 and in the assay with HeLa were 0.7 µM, 1.9 µM and 2.61 µM, respectively. In addition, the outcome (in the assay on Salmon testes DNA [2]; in [1]) was Active. Moreover, the inhibition entry in assay [3] and in assay [4] was “Dose-dependent effect” each time. In addition, in assay [5], the outcome was inactive.
On to `CN(C)CCn1c2ccc(Cl)cc2c2sc3ncccc3c(=O)c21`, for which the GI50 in the assay with MSTO-211H was found to be 2.36 µM; in the assay on A-431 it was 2 µM; in the assay with HeLa, 3.02 µM. Further, the result (with Salmon testes DNA [2]; in assay [1]) was Active. Besides, the inhibition result in [3] and in assay [4] was “Dose-dependent effect” each time. Moreover, the result in assay [5] was inactive.
For the molecule `COc1ccc2c(c1)c1sc3ncccc3c(=O)c1n2CCN(C)C`, the figures for the GI50 in the assay with MSTO-211H, in the assay on A-431 and with HeLa were 0.75 µM, 1.42 µM and 2.71 µM, respectively. Besides, the outcome (in the assay with Salmon testes DNA [2]; in assay [1]) was Active. In addition, the inhibition entry in [3] and in assay [4] was “Dose-dependent effect” throughout. Further, the result in assay [5] was inactive.
As for `CCN(CC)CCn1c2ccc(Cl)cc2c2sc3cc(Cl)ccc3c(=O)c21`, the results for the GI50 with MSTO-211H, in the assay on A-431 and in the assay on HeLa were 2.99 µM, 3.29 µM and 4.31 µM, respectively. For the same molecule, the outcome (with Salmon testes DNA [6]; in [1]) was Active. The inhibition result in [3] and in assay [4] was “Dose-dependent effect” in each case. In addition, in [5], the outcome was inactive.
`COc1cc2c3sc4cc(Cl)ccc4c(=O)c3n(CCN(C)C)c2cc1OC`: the GI50 in the assay with MSTO-211H was determined as 1.82 µM; in the assay with A-431, 3.19 µM; in the assay on HeLa, 3.54 µM. Further, the outcome (in the assay on Salmon testes DNA [2]; in assay [1]) was Active. The inhibition result in assay [3] and in assay [4] was “Dose-dependent effect” in each case. Also, the outcome in assay [5] was inactive.
On to `CCN(CC)CCn1c2cc(OC)c(OC)cc2c2sc3ccccc3c(=O)c21`, for which the GI50 came to 0.7 µM with MSTO-211H, 1.11 µM in the assay with A-431 and 1.77 µM in the assay with HeLa. Also, the outcome (in the assay on Salmon testes DNA [2]; in assay [1]; in assay [5]) was Active. Further, the inhibition entry in assay [3] and in assay [4] was “Dose-dependent effect” throughout.
On to `COc1ccc2c(c1)c1sc3ccccc3c(=O)c1n2CCN(C)C`, for which the values for the GI50 with MSTO-211H, in the assay on A-431 and with HeLa were 2.37 µM, 2.24 µM and 5.81 µM, respectively. The result (with Salmon testes DNA [6]; in assay [1]) was Active. The inhibition result in assay [3] and in assay [4] was “Dose-dependent effect” in each case. Further, in assay [5], the outcome was inactive.

A word on the GI50: it is the concentration giving 50% growth inhibition.

For the origin of these results see ChEMBL document CHEMBL4400511, “Benzothiopyranoindole- and pyridothiopyranoindole-based antiproliferative agents targeting topoisomerases” (2019).
